Source: ChEMBL document CHEMBL1155539, “Discovery of 4-[1-[([1-[4-(trifluoromethyl)benzyl]-1H-indol-7-yl]carbonyl)amino]cyclopropyl]benzoic acid (MF-766), a highly potent and selective EP4 antagonist for treating inflammatory pain” (Bioorg Med Chem Lett, 2010)

Legend:
[1] = target: T1, Prostaglandin D2 receptor 2 (Homo sapiens, UniProt Q9Y5Y4); assay: Displacement of [3H]PGD2 from human Prostanoid DP2 receptor expressed in HEK293-EBNA cells after 60 mins by scintillation counting; format: cell-based
T1 sequence (Q9Y5Y4 whole entry): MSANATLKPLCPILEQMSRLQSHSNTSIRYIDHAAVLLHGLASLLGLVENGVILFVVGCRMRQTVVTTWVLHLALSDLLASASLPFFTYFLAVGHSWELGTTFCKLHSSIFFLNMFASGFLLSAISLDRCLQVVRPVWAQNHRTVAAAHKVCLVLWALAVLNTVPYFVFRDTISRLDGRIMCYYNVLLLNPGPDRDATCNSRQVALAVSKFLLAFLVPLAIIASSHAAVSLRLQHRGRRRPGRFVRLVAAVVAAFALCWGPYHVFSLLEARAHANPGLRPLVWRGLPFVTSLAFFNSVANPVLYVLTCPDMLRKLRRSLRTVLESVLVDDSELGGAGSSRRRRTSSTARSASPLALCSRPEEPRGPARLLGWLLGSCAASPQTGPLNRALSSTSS

[2] = target: T2, Thromboxane A2 receptor (Homo sapiens, UniProt P21731); assay: Displacement of [3H]SQ-29548 from human prostanoid TP receptor expressed in HEK293-EBNA cells after 60 mins by scintillation counting; format: cell-based
T2 sequence (P21731 whole entry): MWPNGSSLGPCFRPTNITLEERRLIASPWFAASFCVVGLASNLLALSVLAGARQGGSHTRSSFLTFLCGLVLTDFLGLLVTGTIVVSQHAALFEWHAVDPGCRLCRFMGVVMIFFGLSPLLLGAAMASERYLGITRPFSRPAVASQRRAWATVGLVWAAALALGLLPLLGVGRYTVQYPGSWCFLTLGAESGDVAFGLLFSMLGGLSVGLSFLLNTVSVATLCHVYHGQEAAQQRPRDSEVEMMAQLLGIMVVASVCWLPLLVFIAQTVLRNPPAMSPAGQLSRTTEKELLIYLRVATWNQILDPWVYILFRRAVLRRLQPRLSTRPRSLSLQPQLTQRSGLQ

[3] = target: T3, Prostaglandin E2 receptor EP4 subtype (Homo sapiens, UniProt P35408); assay: Antagonist activity at human prostanoid EP4 receptor expressed in HEK293 cells assessed as inhibition of PGE2-induced cAMP accumulation by scintillation proximity assay; format: functional, cell-based
T3 sequence (P35408 whole entry): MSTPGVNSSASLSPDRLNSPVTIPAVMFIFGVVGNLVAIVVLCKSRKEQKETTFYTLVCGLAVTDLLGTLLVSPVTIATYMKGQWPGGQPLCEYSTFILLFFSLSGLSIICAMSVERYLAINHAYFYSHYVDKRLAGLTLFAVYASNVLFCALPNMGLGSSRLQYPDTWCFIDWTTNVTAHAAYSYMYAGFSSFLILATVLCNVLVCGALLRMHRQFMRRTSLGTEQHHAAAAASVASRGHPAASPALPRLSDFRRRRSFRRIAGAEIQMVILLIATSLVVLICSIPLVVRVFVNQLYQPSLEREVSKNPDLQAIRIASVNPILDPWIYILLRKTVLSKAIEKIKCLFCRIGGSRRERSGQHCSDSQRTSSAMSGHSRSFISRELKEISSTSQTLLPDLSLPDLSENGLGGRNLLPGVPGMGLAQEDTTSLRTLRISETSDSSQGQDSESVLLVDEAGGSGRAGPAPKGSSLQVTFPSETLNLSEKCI
Method in brief: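 Read-out was inhibition of PGE2-induced cAMP accumulation at EP4. Values are means from at least two independent experiments.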

[4] = target: T3, Prostaglandin E2 receptor EP4 subtype; assay: Antagonist activity at human prostanoid EP4 receptor expressed in HEK293 cells assessed as inhibition of PGE2-induced cAMP accumulation by scintillation proximity assay in presence of 10% human serum; format: functional, cell-based
[5] = target: T3, Prostaglandin E2 receptor EP4 subtype; assay: Antagonist activity at prostanoid EP4 receptor in human whole blood assessed as inhibition of TNF-alpha-induced IP-10 release in presence EP4 agonist L-000902688; format: functional, tissue-based
[6] = tested on: Hepatocyte; assay: Metabolic stability in human hepatocytes; format: ADME, cell-based
[7] = Metabolic stability in dog hepatocytes; format: ADME, cell-based, Canis lupus familiaris, Hepatocyte
[8] = tested on: Hepatocyte; assay: Oxidative metabolism in rat hepatocytes assessed as protein covalent binding after 2 hrs; format: ADME, cell-based
Method in brief: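 [3H]-labelled compound incubated with fresh rat or human hepatocytes for 2 h. Covalent protein binding was expressed as pmol-equiv/mg protein, and samples were checked for tritium loss by HPLC with radiometric detection.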

[9] = tested on: Rattus norvegicus; assay: Antiinflammatory activity in rat assessed as inhibition of complete Freund's adjuvant-induced primary paw swelling administered daily once 9 days after adjuvant challenge measured on day 18; format: functional
Method in brief: (§1)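 Rat adjuvant-induced arthritis model with daily dosing in mg/kg/day. Dose groups were 0, 0.001, 0.01, 0.1 and 1 mg/kg, plus a non-AIA control group. Primary and secondary paw swelling were scored as % inhibition relative to vehicle-treated arthritic rats, and ED50 was estimated from the dose–response.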

[10] = Drug level in complete Freund's adjuvant challenged rat administered daily once 9 days after adjuvant challenge measured on day 18 after 24 hrs post dose; format: ADME, organism-based; settings: in vivo, read-out: Drug uptake
Method in brief: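 In a separate rat AIA experiment with daily dosing, plasma drug levels were measured 2 h and 24 h after the final dose.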

[11] = tested on: Rattus norvegicus; assay: Antiinflammatory activity in rat assessed as inhibition of complete Freund's adjuvant-induced primary paw swelling at 0.001 to 1 mg/kg administered daily once 9 days after adjuvant challenge measured on day 18; format: functional; design: scale not given: the % may be the effect or the level left; settings: dose mg/kg 0.001-1; method in brief: as §1
[12] = tested on: Rattus norvegicus; assay: Antiinflammatory activity in rat assessed as inhibition of complete Freund's adjuvant-induced secondary paw swelling at 0.001 to 1 mg/kg administered daily once 9 days after adjuvant challenge measured on day 18; format: functional; design: scale not given: the % may be the effect or the level left; settings: dose mg/kg 0.001-1; method in brief: as §1
[13] = target: T3, Prostaglandin E2 receptor EP4 subtype; assay: Displacement of [3H]PGE2 from human prostanoid EP4 receptor expressed in HEK293-EBNA cells after 60 mins by scintillation counting; format: cell-based
[14] = target: T4, Prostaglandin E2 receptor EP1 subtype (Homo sapiens, UniProt P34995); assay: Displacement of [3H]PGE2 from human prostanoid EP1 receptor expressed in HEK293-EBNA cells after 60 mins by scintillation counting; format: cell-based
T4 sequence (P34995 whole entry): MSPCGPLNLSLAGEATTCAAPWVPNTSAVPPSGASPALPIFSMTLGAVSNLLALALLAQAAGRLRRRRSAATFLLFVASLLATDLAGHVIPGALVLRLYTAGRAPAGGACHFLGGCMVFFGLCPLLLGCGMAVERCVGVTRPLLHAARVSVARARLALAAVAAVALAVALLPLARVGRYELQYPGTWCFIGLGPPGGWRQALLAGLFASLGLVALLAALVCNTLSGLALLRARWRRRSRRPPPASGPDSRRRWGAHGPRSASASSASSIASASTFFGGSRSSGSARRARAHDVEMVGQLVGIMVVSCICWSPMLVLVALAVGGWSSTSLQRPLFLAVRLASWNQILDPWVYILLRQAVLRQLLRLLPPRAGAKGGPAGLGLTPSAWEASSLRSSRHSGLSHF

[15] = target: Prostaglandin E2 receptor EP2 subtype (Homo sapiens, UniProt P43116); assay: Displacement of [3H]PGE2 from human prostanoid EP2 receptor expressed in HEK293-EBNA cells after 60 mins by scintillation counting; format: cell-based
Prostaglandin E2 receptor EP2 subtype, sequence (P43116 whole entry): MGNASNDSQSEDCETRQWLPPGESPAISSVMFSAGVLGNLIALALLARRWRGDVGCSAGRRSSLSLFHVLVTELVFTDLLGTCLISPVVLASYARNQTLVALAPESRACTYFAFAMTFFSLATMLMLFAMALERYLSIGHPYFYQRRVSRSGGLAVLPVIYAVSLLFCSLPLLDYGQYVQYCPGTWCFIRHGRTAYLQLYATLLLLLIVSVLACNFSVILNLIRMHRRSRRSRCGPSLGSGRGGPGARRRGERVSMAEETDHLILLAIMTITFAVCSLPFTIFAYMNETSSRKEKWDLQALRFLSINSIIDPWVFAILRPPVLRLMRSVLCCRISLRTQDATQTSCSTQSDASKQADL

[16] = target: T5, Prostaglandin E2 receptor EP3 subtype (Homo sapiens, UniProt P43115); assay: Displacement of [3H]PGE2 from human prostanoid EP3 receptor expressed in HEK293-EBNA cells after 60 mins by scintillation counting; format: cell-based
T5 sequence (P43115 whole entry): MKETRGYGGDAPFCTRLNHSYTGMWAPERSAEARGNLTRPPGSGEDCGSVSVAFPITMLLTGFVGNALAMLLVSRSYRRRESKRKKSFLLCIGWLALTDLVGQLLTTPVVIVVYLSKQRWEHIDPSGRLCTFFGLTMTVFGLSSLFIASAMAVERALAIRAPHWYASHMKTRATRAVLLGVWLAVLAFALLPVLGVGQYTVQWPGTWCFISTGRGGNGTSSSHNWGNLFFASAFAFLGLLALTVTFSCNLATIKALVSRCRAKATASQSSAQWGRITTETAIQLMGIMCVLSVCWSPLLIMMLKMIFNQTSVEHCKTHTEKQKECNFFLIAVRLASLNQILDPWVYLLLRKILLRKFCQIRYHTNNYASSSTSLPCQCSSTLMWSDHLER

[17] = tested on: Canis familiaris; assay: AUC (0 to 24 hrs) in Beagle dog at 4 mg/kg, po; settings: in vivo

**Q.** For `O=C(O)c1ccc(C2(NC(=O)c3cccc4ccn(Cc5ccc(C(F)(F)F)cc5)c34)CC2)cc1`, which Ki [1] is on record?
**A.** > 21 µM

**Q.** What about the Ki [2] of the same compound?
**A.** 6.7 µM

**Q.** What about the IC50 [3] of the same compound?
**A.** 0.0013 µM

**Q.** And the IC50 [4]?
**A.** 0.0018 µM

**Q.** What about the IC50 [5] of the same compound?
**A.** 0.0095 µM

**Q.** What about the Stability [6] of the same compound?
**A.** Stable

**Q.** What about the Stability [7] of the same compound?
**A.** Stable

**Q.** And the Activity [8]?
**A.** 61 pmolequiv/mg

**Q.** What about the ED100 [9] of the same compound?
**A.** 0.025 mg/kg/day

**Q.** What about the concentration at 24 h [10] of the same compound?
**A.** 3.1 nM

**Q.** What about the Activity [11] of the same compound?
**A.** 70%

**Q.** And the Activity [12]?
**A.** 100%

**Q.** What about the Ki [13] of the same compound?
**A.** 0.00023 µM

**Q.** What about the Ki [14] of the same compound?
**A.** 20 µM

**Q.** And the Ki [15]?
**A.** 8 µM

**Q.** What about the Ki [16] of the same compound?
**A.** 7.4 µM

**Q.** What about the AUC [17] of the same compound?
**A.** 15 µM·h
